High-throughput results: PubChem, Sanford-Burnham Center for Chemical Genomics
This is a sample that favours compounds with a hit; in the whole collection about 1.6% have one here.
TRAIL sens C8: sensitizes caspase-8 expressing cells to TRAIL; NB7+C8 cells + TRAIL, ATPlite viability luminescence; inhibition (viability loss, TRAIL sensitization), % at 10 µM; actives 1% (n = 360,000); AID 624354;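 active means compounds causing at least 50% loss of cell viability in the single-dose screen, relative to plate controls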
FLuc inh counter: Photinus pyralis luciferase inhibition counter-screen; ATPLite firefly luciferase biochemical luminescence, 10 min; inhibition, % at 10 µM; actives 1.5% (n = 200,000);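 active means inhibition above about 50% when tested at 10 µM, limit read from the data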
Target sequence (P08659 whole entry, looked up): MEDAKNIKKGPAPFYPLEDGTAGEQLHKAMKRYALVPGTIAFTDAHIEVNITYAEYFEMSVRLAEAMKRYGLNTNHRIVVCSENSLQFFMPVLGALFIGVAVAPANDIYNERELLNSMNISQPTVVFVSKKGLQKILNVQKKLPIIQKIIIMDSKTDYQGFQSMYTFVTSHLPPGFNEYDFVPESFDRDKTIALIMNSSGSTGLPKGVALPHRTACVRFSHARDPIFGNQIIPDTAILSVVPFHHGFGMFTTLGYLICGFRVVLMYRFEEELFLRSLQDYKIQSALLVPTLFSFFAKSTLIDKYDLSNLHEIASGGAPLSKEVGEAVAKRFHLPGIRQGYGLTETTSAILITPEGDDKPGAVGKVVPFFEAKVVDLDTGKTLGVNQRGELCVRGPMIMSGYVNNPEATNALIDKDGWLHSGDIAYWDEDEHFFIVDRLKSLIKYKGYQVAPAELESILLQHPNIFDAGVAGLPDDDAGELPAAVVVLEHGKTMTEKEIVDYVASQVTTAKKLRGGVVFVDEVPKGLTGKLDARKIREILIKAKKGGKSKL
FLuc act counter: affects firefly luciferase, flagging false hits in luciferase stimulation screens; ATPlite luciferase biochemical, luminescence, 10 min; 0 = ATP-free wells, 1 = DMSO control; activation factor at 10 µM; 200,000 tested, under 10 active;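 active means luciferase activation factor, scaled between plate controls, of at least 2 with compound at 10 µM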
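Assay system: Luciferase/luciferin reagent mix; Medium: PBS as buffer for the ATP substrate; Dosing: test compounds dosed from 2 mM stocks in 100% DMSO; Times: 10 min, room temperature; Signal: luminescence from luciferase reaction; Read-out: luciferase activation; Controls: No-ATP low control, compound-free enzyme-plus-ATP high control.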
PPC-1+TRAIL kill: compounds killing PPC-1 cancer cells with TRAIL present (potentiator screen, no TRAIL-free arm); cell killing (% activity), % at 4 µM or 5 µM; actives 0.41% (n = 220,000); PPC-1 cells + TRAIL, ATPLite viability luminescence;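 active means cell killing above 50% in the first pass at 4 µM, then a duplicate retest at 5 µM averaging 50% or more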;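 further: plate controls were cells with TRAIL plus DMSO for no effect and medium-only wells lacking cells for full effect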
Active calls of the source: *; / = no result given; ! = a repeat was not active.

SMILES	TRAIL sens C8	FLuc inh counter	FLuc act counter	PPC-1+TRAIL kill
O=[N+]([O-])c1cc(S(=O)(=O)C(F)(F)F)ccc1Sc1nc2ccccc2[nH]1	86*	-7	1.1	11
O=[N+]([O-])c1cc(S(=O)(=O)N2CCCCCC2)ccc1F	75*	-4	1	31
COC(=O)c1ccc(C2c3[nH]c4ccccc4c3C[C@H]3C(=O)N(C)CC(=O)N23)cc1 (some centres not stated)	-7	/	/	/
COc1ccc(C2(C)NC(=O)N(CC(=O)Nc3ccc(S(=O)(=O)N4CCCC4)cc3)C2=O)cc1 (configuration not stated)	0	-2	1	2
COc1ccc(NC(=O)O/N=C/c2ccc(Br)cc2)cc1	7	/	/	/
Cn1ncc2c(O/N=C(\N)c3ccc(C(F)(F)F)cc3)ncnc21	95*	/	/	14
CCOC(=O)N1CCC(Nc2c(N3CCN(c4cc(Cl)ccc4C)CC3)c(=O)c2=O)CC1	23	-11	1.1	8
O=C(CC1(O)C(=O)N(Cc2ccccc2)c2ccccc21)c1ccc2c(c1)OCO2 (configuration not stated)	-7	-5	1.1	-32
O=C(Nc1cccc(Oc2ccccc2)c1)C1Cc2c(-c3ccco3)ccnc2O1 (configuration not stated)	-4	/	/	/
Cc1ccc(C(=O)NCCc2ccncc2)cc1	10	29	0.7	23
CC(C)OC(=O)c1ccc(NCc2cc(O)ccc2O)cc1	73*	/	/	/
COc1cccc(NC(=O)c2ccc(CN3CCOCC3)cc2)c1	24	51*	0.5	1
COc1ccc(-c2cc(-c3cc(C)ccc3O)[nH]n2)cc1	44	6	0.9	4
CC(=O)NC1C(=O)N=C(SCc2ccccc2)NC1=O (configuration not stated)	-11	-6	1.1	14
CC(C)(C)OC(=O)NCc1ccc(NC(=O)c2nc[nH]c2C(=O)NCCCCNC(=O)c2[nH]cnc2C(=O)Nc2ccc(CNC(=O)OC(C)(C)C)cc2)cc1	84*	/	/	/
COc1ccc(C(=O)Nc2nnc(SCC(=O)NCc3ccco3)s2)c(OC)c1	59*	/	/	/
COc1ccc(CCCNC(=O)C2(C)Cc3c(-c4ccc(C(N)=O)cc4)ccnc3O2)cc1 (configuration not stated)	17	/	/	/
CC1(C)N=C(N)N=C(N)N1c1ccc(OCC(=O)Nc2ccccc2)c(Cl)c1	81*	/	/	/
O=C(c1ccc(Cl)cc1)c1ccc(CN2C(=O)c3ccccc3C2=O)o1	6	-3	1	3
CCOc1ccc(N=Cc2c(O)c3ccccc3oc2=O)cc1	-5	78*	0.2	10
Cc1nn(C(=O)c2ccco2)c(C)c1Br	5	-7	1.1	-12
Cc1nn(Cc2ccc(Cl)cc2Cl)c(C)c1NC(=O)CCl	90*	-1	1	10
Clc1ccc(OCc2nc(-c3ccccn3)no2)c(Br)c1	52*	70*	0.3	45
Cc1ccc(C(=O)Nc2ncc(C)s2)s1	78*	/	/	/
COc1ccc(OC)c(NC(=O)c2cc(-c3cc(Cl)ccc3O)n[nH]2)c1	51*	-5	1.1	7
SMILES	TRAIL sens C8	FLuc inh counter	FLuc act counter	PPC-1+TRAIL kill
O=C(OCc1cccc(C(F)(F)F)c1)c1cc(S(=O)(=O)N2CCOCC2)ccc1F	72*	/	/	/
O=C1CC(c2ccccc2)CC(O)=C1C=Nc1ccccc1Cl (configuration not stated)	0	5	1	26
O=C(N/N=C/c1ccc(Br)cc1)c1ccc(F)cc1	2	39	0.6	1
CC(C)(C)c1ccc2c(c1)C(c1ccc3c(c1)OCO3)CC(=O)O2 (configuration not stated)	-1	/	/	/
CCCc1cc(=O)[nH]c(SCC(=O)Nc2cc(S(=O)(=O)N3CCCCC3)ccc2C)n1	50*	/	/	/
COc1ccc2oc(C(=O)Nc3ccccn3)c(C)c2c1	62*	/	/	/
O=c1/c(=C/c2ccc(O)c([N+](=O)[O-])c2)sc2nc3ccccc3n12	35	21	0.8	-2
CCN(CC)S(=O)(=O)c1ccc(Cl)c(C(=O)Nc2cc(C)nn2-c2ccccc2)c1	20	-2	1	51*
CC(=O)Nc1cccc(-c2cn3ccc(C)cc3n2)c1	47	76*	0.2	27
COc1ccc(NC(=O)c2ccc3c(c2)OCCO3)cc1OC	52*	/	/	/
COc1cc(/C(C#N)=C/c2cccc3ccccc23)c([N+](=O)[O-])cc1OC	1	-9	1.1	-13
O=C(CCNC(=O)c1ccc([N+](=O)[O-])cc1)Nc1ccc(Cl)c(S(=O)(=O)N2CCOCC2)c1	-3	/	/	/
O=C(Nc1ccc2c(c1)OCCO2)c1ccc(Cl)cc1	59*	/	/	/
Clc1ncnc2c1oc1ccccc12	65*	-5	1.1	11
CCOC(=O)N1CCc2c(sc3c2c(=O)n(Cc2ccccc2)c(=O)n3Cc2cccc(C)c2)C1	-1	-8	1.1	3
COc1ccccc1/C=C1\Cc2ccccc2C1=O	5	/	/	11
CC(=C/c1ccccc1)/C=N/NC(=O)c1cnccn1	45	74*	0.3	25
Cc1ccc(NC(=O)C2CCN(c3cnccn3)CC2)cc1	-5	85*	0.1	-3
Cc1ccccc1OCc1nc2ccccc2[nH]1	24	53*	0.5	27
CN(C)S(=O)(=O)c1cccc(-c2cn3cc(Cl)ccc3n2)c1	18	7	0.9	20
Cc1ccc(C)c(-c2csc(N)c2C(=O)OC(C)C)c1	-4	-6	1.1	-11
CCC(=O)Nc1ccc(C(=O)Cn2ncc(Cl)c(Cl)c2=O)cc1	94*	/	/	11
CN(C)c1ccc(NC(=S)c2ccccn2)cc1	85*	95*	0.1	69*
Cc1cccc(NC(=O)c2cnc3scc(C)n3c2=O)c1	-5	14	0.9	/
O=C(N(c1ccccc1)c1ccccc1)N(c1ccccc1)c1ccccc1	11	/	/	19
SMILES	TRAIL sens C8	FLuc inh counter	FLuc act counter	PPC-1+TRAIL kill
Cc1nnc(SCc2cc(=O)[nH]c(/N=C(\N)Nc3ccccc3)n2)s1	26	/	/	14
COc1ccc(C(=O)Nc2ccc3c(c2)OCCO3)c(OC)c1	46	/	/	/
Cc1ccc(S(=O)(=O)/N=C(\c2ccccc2)N(C)S(=O)(=O)c2ccc(C)cc2)cc1	4	-10	1.1	11
CCN1CCN(Cc2ccc(NC(=O)c3ccc(C)c(/C=C/c4cnc(Nc5cc(N6CCNCC6)nc(C)n5)cn4)c3)cc2C(F)(F)F)CC1	63*!	/	/	/
CCN1/C(=C/C=C/c2sc3ccccc3[n+]2CC)Sc2ccccc21	71*	/	/	/
O=C(NC(=S)N1CCc2ccccc21)c1ccccc1Cl	23	/	/	/
CCCCNC1=CC(=O)C(=O)c2ccccc21	32	3	1	/
